KCNK3 inh – human KCNK3 channel inhibitors, primary screen, CHO cells, FluxOR thallium flux, B-score; Potassium channel subfamily K member 3 (Homo sapiens), O14649; hit rate 0.84% among 340,000; AID 602410, 2012; B-score at 10 µM; FluxOR fluorescence; active compounds read low;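 active = B-score under library mean minus 4 SD, starting fluorescence ratio at most library mean plus 5 SD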;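 also: more negative B-score means stronger inhibition of thallium flux through KCNK3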
KCNQ1 act – potentiators or activators of KCNQ1 channel, primary screen, cell-based, thallium flux, high-throughput; Potassium voltage-gated channel subfamily KQT member 1 (Homo sapiens), P51787; CHO-K1 KCNQ1, thallium flux FluxOR fluorescence; active compounds read high; B-score at 10 µM; hit rate 0.35% among 310,000;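 active = fluorescence ratio B-score, a plate-corrected score, at least three library SD, with initial intensity B-score within 5 SD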
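Schedule – 37 °C overnight plating, 90-min dark dye load, 20-min compound pretreatment · System – stable KCNQ1 CHO-K1 line · Probe or stimulus – thallium- and potassium-containing depolarizing buffer · Measured by – kinetic FluxOR fluorescence, 10 s baseline plus 110 s post-stimulus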
KCNQ1 block – inhibitors of human KCNQ1 channel, primary screen, cell-based, thallium flux, high-throughput; Potassium voltage-gated channel subfamily KQT member 1 (Homo sapiens), P51787; CHO-K1 KCNQ1, FluxOR thallium flux fluorescence; active compounds read high; B-score at 10 µM; hit rate 1.3% among 310,000;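 active = compounds whose thallium flux B-score, printed positive for inhibition, exceeds three library SD while starting fluorescence stays within three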;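 also: channel opened by potassium depolarization with thallium stimulus after 20 min compound exposure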
KCNK9 block – KCNK9 potassium channel inhibitors, primary screen, HEK293 cells, thallium flux | Potassium channel subfamily K member 9 (Homo sapiens), Q9NPC2 | FluxOR thallium flux fluorescence; active compounds read low | B-score at 10 µM | hit rate 1.2% among 310,000;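 active = ratio B-score over 3 SD below the library mean, with starting fluorescence within 5 SD of its mean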;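 also: negative B-score means less thallium flux so channel inhibition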
Kir21 inh – inhibitors of mouse Kir2.1 inward-rectifier potassium channel | hit rate 0.85% among 310,000 | Inward rectifier potassium channel 2 (Mus musculus), P35561 | B-score at 10 µM | HEK293-Kir2.1, FluxOR thallium flux fluorescence; active compounds read low;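 active = fluorescence ratio B-score at or below minus 3 SD of library scores, with starting-brightness B-score within 2 SD, cut at about -4.2 in these data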;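 also: channel flux triggered by added potassium and thallium sulfate stimulus; B-score of peak minus minimum fluorescence over baseline after thallium stimulus; more negative B-score means stronger Kir2.1 block with less thallium influx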
hERG protect – hERG rescue from dofetilide block, primary screen, cell-based, CHO-hERG, FluxOR thallium flux, dofetilide IC70 | dofetilide IC70 present | activation (rescue from dofetilide block), less the hit threshold, % at 10 µM | hit rate 0.51% among 310,000 | AID 1511, 2009;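 active = activation above the mean of controls blocked by dofetilide plus 5 SD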;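 also: thallium influx through hERG after potassium depolarization seen as dye fluorescence rise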
Each line names hits and unclear results; the compound was inactive in the other large screens. An excerpt weighted towards active compounds, which were near 3.7% of everything screened.

COc1ccc(NC(=O)CSc2nc3nc(-c4cccs4)cc(C(F)(F)F)c3c(=O)[nH]2)c(OC)c1	KCNQ1 block 9
CCN(C(=O)CN1C(=O)NC2(CCc3ccccc32)C1=O)C1CCCCC1 (stereo unspecified)	none
CN(C)S(=O)(=O)c1ccc(SCC(=O)N2CC(=O)Nc3ccccc32)nc1	none (no result: KCNQ1 act, KCNQ1 block, KCNK9 block, Kir21 inh, hERG protect)
CC1CC(C)(C)CC2(C1)NC(=O)N(CC(=O)Nc1ccc(N3CCCCC3)cc1)C2=O (stereo unspecified)	none
CN(C)c1ccc(/C=N\NC(=S)SCN2C(=O)C3CCC(C)(C2=O)C3(C)C)cc1 (stereo unspecified)	none (no result: KCNQ1 act, KCNQ1 block, KCNK9 block, Kir21 inh, hERG protect)
CCNC(=S)NNC(=O)c1ccccn1	none
COc1cccc(OCc2nnc(SCC(=O)OC3CCCCC3)n2C)c1	Kir21 inh -4.8
CN(c1ccccc1)S(=O)(=O)CS(=O)(=O)N(C)c1ccccc1	none (no result: KCNQ1 act, KCNQ1 block, KCNK9 block, Kir21 inh, hERG protect)
Oc1c(Cl)cc(Cl)cc1Sc1cc(Cl)cc(Cl)c1O	KCNQ1 act 105, hERG protect 43 (no result: KCNK3 inh)
COc1ccccc1CN1CCC(n2nccc2NC(=O)CCOc2ccccc2)CC1	none
O=C1c2ccccc2C(Nc2ccc(S(=O)(=O)N3CCCCCC3)cc2)N1Cc1ccco1 (stereo unspecified)	KCNK3 inh -8.7
CNS(=O)(=O)c1cccc(C(=O)NNC(=O)c2ccc(COc3ccccc3)cc2)c1	none
CCOC(=O)c1c(NC(=O)CCNCc2ccco2)sc2c1CCC2	Kir21 inh -17 (no result: KCNK3 inh)
CCN(CC)CCNc1ncnc2c1sc1nc(N3CCCC3)c3c(c12)CC(C)(C)OC3	KCNQ1 act 8
CCSC1=C(C#N)C(c2ccccc2Cl)C(C(=O)c2cccs2)C(O)(C(F)(F)F)N1 (stereo unspecified)	none
Cc1ccc(CN(C(=O)c2csnn2)C(C(=O)NC2CCCC2)c2ccc(C)o2)cc1 (stereo unspecified)	KCNK9 block -6.79
CSc1ncccc1C(=O)OCC(=O)Nc1ccc2c(c1)CCC2	none (no result: KCNQ1 act, KCNQ1 block, KCNK9 block, Kir21 inh, hERG protect)
CSc1nc2cc(Oc3cccc(Cl)c3Cl)c(Cl)cc2[nH]1	KCNK3 inh -11, KCNQ1 block 14
O=CN1CCN(C=O)C(O)C1O (stereo unspecified)	none (no result: KCNQ1 act, KCNQ1 block, KCNK9 block, Kir21 inh, hERG protect)
CC1(C)COC(c2ccc3c(c2)OCO3)OC1	none (no result: KCNQ1 act, KCNQ1 block, KCNK9 block, Kir21 inh, hERG protect)
O=C(c1ccc(S(=O)(=O)N2CCCC2)cc1)N1CCN(c2cccc(Cl)c2)CC1	KCNQ1 act 9
CC(=O)Nc1ccc2c(c1)C(N1CC3CCC(CC3)C1)c1ccccc1-2 (stereo unspecified)	KCNK3 inh -10 (no result: KCNQ1 act, KCNQ1 block, KCNK9 block, Kir21 inh, hERG protect)
COc1ccc2nc(NCc3ccccc3)[nH]c2c1	Kir21 inh -5.3
CCN(c1ccc(C(=O)CSc2nnc(C3CC3)n2C2CC2)cc1)S(C)(=O)=O	none (no result: KCNQ1 act, KCNQ1 block, KCNK9 block, Kir21 inh, hERG protect)
CC(C)c1ccccc1NC(=O)COC(=O)Cc1c[nH]c2ccccc12	Kir21 inh -5.42
CCN(CC)C(=O)[C@H]1C[C@H](CC(=O)NCCc2ccccn2)C(=O)N2CCc3c([nH]c4ccc(Cl)cc34)[C@]12C	none (no result: KCNQ1 act, KCNQ1 block, KCNK9 block, Kir21 inh, hERG protect)
CCOC(=O)c1n[nH]n2c1nc(=S)c1ccccc12	KCNQ1 act 34, hERG protect 23
COc1cc(C(=O)OCC(=O)NC2CCS(=O)(=O)C2)ccc1OCc1c(C)noc1C (stereo unspecified)	none
CC(=O)Nc1ccc(S(=O)(=O)N2CCC(C(N)=O)(N3CCCCC3)CC2)cc1	none
COc1ccc(C(=O)NNC(=O)C(=O)Nc2ccc(C)c(Cl)c2)cc1	KCNQ1 act 58, hERG protect 97.4
Nc1c(C(=O)Nc2ccc3c(c2)OCCO3)nnn1Cc1cccc(F)c1	none
CCOC(=O)Cn1c(=S)[nH]c2c(oc3ccc(Cl)cc32)c1=O	KCNQ1 act 12
CC1CCc2nc3ccccc3c(C(=O)OCC(=O)N3CCc4ccccc43)c2C1 (stereo unspecified)	none
NC(=O)c1ccc(-c2nnn(CC(=O)N(C3CCCC3)C3CCS(=O)(=O)C3)n2)cc1 (stereo unspecified)	none (no result: KCNQ1 act, KCNQ1 block, KCNK9 block, Kir21 inh, hERG protect)
COc1cc(OC)cc(C(C)=O)c1	hERG protect 5.7
CCOc1ccc(C(=O)Nc2ccc3c(c2)OCCO3)cc1	none
COc1cc2c(cc1NC(=O)CSc1ccccn1)oc1ccccc12	KCNK9 block -7.27
O=C(NCCc1ccccc1)C(=O)NCC1CCNCC1	hERG protect 4.6 (no result: KCNK3 inh)
COc1ccccc1C(=O)NC(=O)COC(=O)Cc1ccccc1[N+](=O)[O-]	none
COc1ccc(Cl)cc1NCCC(O)c1ccc(F)cc1 (stereo unspecified)	Kir21 inh -4.8
N#C/C(=C/c1ccc(Sc2nc3ccccc3[nH]2)o1)c1ccccc1F	KCNQ1 block 17
Cc1ccc(NC(=O)CSCC(=O)Nc2cc(C(F)(F)F)ccc2N2CCOCC2)cc1	none
O=C1COc2ccc(C(=O)COC(=O)COc3ccccc3[N+](=O)[O-])cc2N1	none
O=[N+]([O-])c1ccccc1Sc1nccn1Cc1ccccc1	Kir21 inh -4.93
O=C(c1cc(COc2ccc3ncccc3c2)on1)N1CCCC1	none
COc1ccc(Nc2oc(COc3ccccc3F)nc2C#N)cc1	KCNK9 block -7.95
CC1COCC(C)N1C1=C(Cl)C(=O)c2ccccc2C1=O (stereo unspecified)	KCNK3 inh -10 (no result: KCNQ1 act, KCNQ1 block, KCNK9 block, Kir21 inh, hERG protect)
O=C1c2ccccc2NC(c2ccc(Br)s2)N1O (stereo unspecified)	KCNQ1 act 22, hERG protect 20.6
CCOC(=O)C1=C(O)c2ccccc2C(=O)/C1=C\c1ccc(CC)cc1	KCNQ1 act 8
CCC[C@H](CN[C@@H](CNC)[C@H](C)CC)NCCc1cc(C(F)(F)F)cc(C(F)(F)F)c1	Kir21 inh -4.2
CCCCc1nc2cc(C(=O)N3CCN(c4nc(C)cnc4C)CC3)ccc2o1	none
O=C(COC(=O)C1CC(=O)N(Cc2ccco2)C1)c1ccc(OC(=O)c2ccccc2)cc1 (stereo unspecified)	Kir21 inh -6.2
CC(=O)N(\C=C/C=C/C=C1\Sc2ccccc2C1=O)c1ccccc1	KCNQ1 block 7
COC(=O)Cn1c(O)c(N=NC(=O)CNC(=O)COc2cccc(C)c2)c2ccccc21	none
CN(C)CCCOC(=O)c1ccc(Cl)cc1	hERG protect 4.8
Clc1nssc1=Nc1ccc(Br)cc1	none
Cc1[nH]c2ccc(F)cc2c1CCN(Cc1ccncc1)C(=S)Nc1ccc(F)cc1	KCNK9 block -7.12
